The MIC is the lowest concentration that inhibits growth of the organism. The IC50 is the concentration that inhibits the measured activity by half. Low readings indicate greater potency in that assay, high ones weaker potency in that assay.

In experiment [1] the test system is Streptococcus suis. Nature of the experiment: Inhibition of Streptococcus suis 628 mediated hemagglutinination of human erythrocytes. The class given is functional. The procedure, abridged: (§1)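 S. suis grown in THY broth at 37 °C without shaking. Twofold dilutions of galabiose compound were preincubated with equal volumes of bacteria for 5 min at room temperature. Then 5% sialidase-treated human erythrocytes were added. After 1 h on ice, agglutination was scored visually. MIC was taken as the lowest concentration giving complete inhibition.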

Experiment [2] concerns Streptococcus suis. Put plainly: Relative potency against Streptococcus suis 628 mediated hemagglutinination of human erythrocytes measured as IC50 for monovalent galobiose compound to the multivalent compound. The class given is functional. In a few lines: (§2)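 Hemagglutination MIC read-out. Bacteria (THY broth, 37 °C, static) were preincubated 5 min at room temperature with twofold inhibitor dilutions. Sialidase-treated 5% human erythrocytes were added and agglutination was scored visually after 1 h on ice. Potency is expressed relative to the monovalent reference galabioside.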

Experiment [3] concerns Streptococcus suis. Nature of the experiment: Inhibition of Streptococcus suis 836 mediated hemagglutinination of human erythrocytes. The format is functional. The procedure, abridged: as §1
Experiment [4] relates to Streptococcus suis. Put plainly: Relative potency against Streptococcus suis 836 mediated hemagglutinination of human erythrocytes measured as IC50 for monovalent galobiose compound to the multivalent compound. The format is functional. The procedure, abridged:
as §2

In experiment [5] the test system is Streptococcus suis. Nature of the experiment: Inhibition of Streptococcus suis 628 binding to pigeon ovomucoid by surface plasmon resonance assay. The format is functional, organism-based. The procedure, abridged:
(§3)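 SPR competition format. S. suis was cultured in THY broth at 37 °C without shaking. Bacteria were incubated 5 min with inhibitor dilutions in HBS-P buffer, then injected over the sensor chip. The surface was regenerated with 10 mM NaOH between injections. Data from repeated experiments were normalized 0–100 to build inhibition curves. Line 7 expresses potency relative to the monovalent reference.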
(SPR reads the build-up and loss of mass on a sensor chip optically.)

Experiment [6] has as its system Streptococcus suis. Nature of the experiment: Relative potency for against treptococcus suis 628 binding to pigeon ovomucoid by surface plasmon resonance assay measured as IC50 for monovalent galobiose compound to the multivalent compound. The format is functional. In a few lines:
as §3

The subject of experiment [7] is Streptococcus suis. Nature of the experiment: Inhibition of Streptococcus suis 628 binding to pigeon ovomucoid by ELISA. The format is functional, organism-based.

In brackets after ≈: the same amount, converted by molar mass.

As to `COC(=O)c1cc(OCCNC(=O)COCC(=O)NCCCO[C@@H]2O[C@H](CO)[C@H](O[C@H]3O[C@H](CO)[C@H](O)[C@H](O)[C@H]3O)[C@H](O)[C@H]2O)cc(OCCNC(=O)COCC(=O)NCCCO[C@@H]2O[C@H](CO)[C@H](O[C@H]3O[C@H](CO)[C@H](O)[C@H](O)[C@H]3O)[C@H](O)[C@H]2O)c1`, the MIC worked out at 0.006 µM (≈ 0.0075 µg/mL) with Streptococcus suis [1] and 0.07 µM (≈ 0.0874 µg/mL) with Streptococcus suis [3]. Moreover, the figures for the “Ratio IC50” value in the experiment on Streptococcus suis [2], with Streptococcus suis [4] and in the experiment with Streptococcus suis [6] were 150, 22 and 8, respectively. The molecule also showed an IC50 in the experiment with Streptococcus suis [5] of 235 nM.

As for `O=C(COCC(=O)NCCCO[C@@H]1O[C@H](CO)[C@H](O[C@H]2O[C@H](CO)[C@H](O)[C@H](O)[C@H]2O)[C@H](O)[C@H]1O)NCC#Cc1ccc(C#CCNC(=O)COCC(=O)NCCCO[C@@H]2O[C@H](CO)[C@H](O[C@H]3O[C@H](CO)[C@H](O)[C@H](O)[C@H]3O)[C@H](O)[C@H]2O)cc1`, the MIC with Streptococcus suis [1] was 0.007 µM (≈ 0.00825 µg/mL); against Streptococcus suis [3] it was 0.09 µM (≈ 0.106 µg/mL). Further, the “Ratio IC50” value with Streptococcus suis [2] was 128; with Streptococcus suis [4], 18; with Streptococcus suis [6], 6. In the experiment with Streptococcus suis [5], this molecule returned an IC50 of 309 nM.

For `COC(=O)c1cc(OCCNC(=O)c2cc(OCCNC(=O)COCC(=O)NCCCO[C@@H]3O[C@H](CO)[C@H](O[C@H]4O[C@H](CO)[C@H](O)[C@H](O)[C@H]4O)[C@H](O)[C@H]3O)cc(OCCNC(=O)COCC(=O)NCCCO[C@@H]3O[C@H](CO)[C@H](O[C@H]4O[C@H](CO)[C@H](O)[C@H](O)[C@H]4O)[C@H](O)[C@H]3O)c2)cc(OCCNC(=O)c2cc(OCCNC(=O)COCC(=O)NCCCO[C@@H]3O[C@H](CO)[C@H](O[C@H]4O[C@H](CO)[C@H](O)[C@H](O)[C@H]4O)[C@H](O)[C@H]3O)cc(OCCNC(=O)COCC(=O)NCCCO[C@@H]3O[C@H](CO)[C@H](O[C@H]4O[C@H](CO)[C@H](O)[C@H](O)[C@H]4O)[C@H](O)[C@H]3O)c2)c1`, the MIC amounted to 0.002 µM (≈ 0.00538 µg/mL) against Streptococcus suis [1] and 0.04 µM (≈ 0.108 µg/mL) in the experiment on Streptococcus suis [3]. In addition, the figures for the “Ratio IC50” value in the experiment with Streptococcus suis [2], in the experiment on Streptococcus suis [4] and in the experiment with Streptococcus suis [6] were 450, 40 and 256, respectively. The same molecule had an IC50 in the experiment on Streptococcus suis [5] of 7 nM.

For `COC(=O)c1cccc(OCCNC(=O)COCC(=O)NCCCO[C@@H]2O[C@H](CO)[C@H](O[C@H]3O[C@H](CO)[C@H](O)[C@H](O)[C@H]3O)[C@H](O)[C@H]2O)c1`, the MIC with Streptococcus suis [1] turned out to be 0.9 µM (≈ 0.623 µg/mL); against Streptococcus suis [3], 1.6 µM (≈ 1.11 µg/mL). Further, the results for the IC50 in the experiment with Streptococcus suis [5] and in the experiment on Streptococcus suis [7] were 1800 nM and 45000 nM, respectively.

Regarding `O=C(CCN(CCNC(=O)CCN(CCC(=O)NCCN(CCC(=O)NCCNC(=O)COCC(=O)NCCCO[C@@H]1O[C@H](CO)[C@H](O[C@H]2O[C@H](CO)[C@H](O)[C@H](O)[C@H]2O)[C@H](O)[C@H]1O)CCC(=O)NCCNC(=O)COCC(=O)NCCCO[C@@H]1O[C@H](CO)[C@H](O[C@H]2O[C@H](CO)[C@H](O)[C@H](O)[C@H]2O)[C@H](O)[C@H]1O)CCN(CCC(=O)NCCN(CCC(=O)NCCNC(=O)COCC(=O)NCCCO[C@@H]1O[C@H](CO)[C@H](O[C@H]2O[C@H](CO)[C@H](O)[C@H](O)[C@H]2O)[C@H](O)[C@H]1O)CCC(=O)NCCNC(=O)COCC(=O)NCCCO[C@@H]1O[C@H](CO)[C@H](O[C@H]2O[C@H](CO)[C@H](O)[C@H](O)[C@H]2O)[C@H](O)[C@H]1O)CCC(=O)NCCN(CCC(=O)NCCNC(=O)COCC(=O)NCCCO[C@@H]1O[C@H](CO)[C@H](O[C@H]2O[C@H](CO)[C@H](O)[C@H](O)[C@H]2O)[C@H](O)[C@H]1O)CCC(=O)NCCNC(=O)COCC(=O)NCCCO[C@@H]1O[C@H](CO)[C@H](O[C@H]2O[C@H](CO)[C@H](O)[C@H](O)[C@H]2O)[C@H](O)[C@H]1O)CCC(=O)NCCNC(=O)COCC(=O)NCCCO[C@@H]1O[C@H](CO)[C@H](O[C@H]2O[C@H](CO)[C@H](O)[C@H](O)[C@H]2O)[C@H](O)[C@H]1O)NCCNC(=O)COCC(=O)NCCCO[C@@H]1O[C@H](CO)[C@H](O[C@H]2O[C@H](CO)[C@H](O)[C@H](O)[C@H]2O)[C@H](O)[C@H]1O`, the MIC came out at 0.0003 µM (≈ 0.00162 µg/mL) in the experiment on Streptococcus suis [1] and 0.002 µM (≈ 0.0108 µg/mL) in the experiment with Streptococcus suis [3]. The “Ratio IC50” value is reported as 3000 in the experiment with Streptococcus suis [2], 800 in the experiment with Streptococcus suis [4] and 256 in the experiment with Streptococcus suis [6]. Further, the IC50 in the experiment with Streptococcus suis [5] came to 7 nM.

For the molecule `COC(=O)c1cc(OCCNC(=O)COCC(=O)NCCCOCCOCCOCCCNC(=O)COCC(=O)NCCCO[C@@H]2O[C@H](CO)[C@H](O[C@H]3O[C@H](CO)[C@H](O)[C@H](O)[C@H]3O)[C@H](O)[C@H]2O)cc(OCCNC(=O)COCC(=O)NCCCOCCOCCOCCCNC(=O)COCC(=O)NCCCO[C@@H]2O[C@H](CO)[C@H](O[C@H]3O[C@H](CO)[C@H](O)[C@H](O)[C@H]3O)[C@H](O)[C@H]2O)c1`, the MIC in the experiment on Streptococcus suis [1] was determined as 0.009 µM (≈ 0.017 µg/mL); against Streptococcus suis [3], 0.1 µM (≈ 0.189 µg/mL). Besides, the “Ratio IC50” value came out at 100 in the experiment on Streptococcus suis [2], 16 in the experiment on Streptococcus suis [4] and 12 in the experiment with Streptococcus suis [6]. The molecule also had an IC50 in the experiment on Streptococcus suis [5] of 156 nM.

In the case of `O=C(COCC(=O)NCCCO[C@@H]1O[C@H](CO)[C@H](O[C@H]2O[C@H](CO)[C@H](O)[C@H](O)[C@H]2O)[C@H](O)[C@H]1O)NCC#Cc1cccc(C#CCNC(=O)COCC(=O)NCCCO[C@@H]2O[C@H](CO)[C@H](O[C@H]3O[C@H](CO)[C@H](O)[C@H](O)[C@H]3O)[C@H](O)[C@H]2O)c1`, the MIC in the experiment with Streptococcus suis [1] amounted to 0.004 µM (≈ 0.00472 µg/mL); against Streptococcus suis [3], 0.05 µM (≈ 0.059 µg/mL). The “Ratio IC50” value was 225 with Streptococcus suis [2], 32 in the experiment on Streptococcus suis [4] and 6 with Streptococcus suis [6]. The same molecule gave an IC50 with Streptococcus suis [5] of 293 nM.

Source of the values: ChEMBL document CHEMBL1149276, “Inhibition of Streptococcus suis adhesion by dendritic galabiose compounds at low nanomolar concentration” (J Med Chem, 2004).
